In ChEMBL document CHEMBL4428033, “The Flavone Luteolin Inhibits Liver X Receptor Activation” (J Nat Prod, 2016):
Active and inactive are the calls of the source. No cut-off for these calls is given here.

Legend:
[1] = molecular target: T1, Oxysterols receptor LXR-alpha/beta (Mus musculus) (UniProt Q9Z0Y9+Q60644); test: Inhibition of T0901317-induced LXR-alpha/beta transactivation in mouse RAW264.7 cells assessed as reduction in ABCA1 mRNA expression at 10 uM after 3 hrs by RT-PCR method; type: cell-based
Method in brief: (§1)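 RAW 264.7 macrophages pretreated 1 h with T0901317 (0.01–10 μM, or 1 μM), or left in medium, then luteolin 10, 25 or 50 μM for 3 h. ABCA1 mRNA by SYBR-Green real-time RT-PCR, normalised to HPRT1. Pfaffl fold change versus medium control or the T0901317-treated sample. Three independent experiments in duplicate, mean ± SEM. One-way ANOVA with Dunnett's test.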

[2] = molecular target: T2, Oxysterols receptor LXR-alpha (Homo sapiens) (UniProt Q13133); test: Inhibition of T0901317-induced human LXR-alpha transcriptional activity after 22 hrs by cell based luciferase reporter gene assay
T2 sequence (whole entry): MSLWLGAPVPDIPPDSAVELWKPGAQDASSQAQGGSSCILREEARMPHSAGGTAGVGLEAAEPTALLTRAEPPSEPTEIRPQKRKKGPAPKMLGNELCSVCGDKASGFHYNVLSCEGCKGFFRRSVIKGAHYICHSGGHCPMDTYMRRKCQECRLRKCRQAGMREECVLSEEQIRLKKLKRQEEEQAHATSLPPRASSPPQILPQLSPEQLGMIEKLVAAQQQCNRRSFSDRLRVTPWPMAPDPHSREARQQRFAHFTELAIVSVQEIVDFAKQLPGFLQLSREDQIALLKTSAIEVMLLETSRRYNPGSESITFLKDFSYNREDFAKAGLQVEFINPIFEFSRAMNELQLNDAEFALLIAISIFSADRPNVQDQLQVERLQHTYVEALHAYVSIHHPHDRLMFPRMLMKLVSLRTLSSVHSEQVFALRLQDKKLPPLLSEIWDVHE
Method in brief: (§2)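 Commercial LXRα or LXRβ luciferase reporter cells (nonhuman mammalian) kept in medium or given T0901317 0.01–10 μM, alone or with luteolin 10, 25 or 50 μM, for 22 h. Luminescence read per kit instructions, 500 ms read time. RLU plotted against log T0901317 concentration.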

[3] = molecular target: T3, Oxysterols receptor LXR-beta (Homo sapiens) (UniProt P55055); test: Inhibition of T0901317-induced human LXR-beta transcriptional activity after 22 hrs by cell based luciferase reporter gene assay; method in brief: as §2
T3 sequence (whole entry): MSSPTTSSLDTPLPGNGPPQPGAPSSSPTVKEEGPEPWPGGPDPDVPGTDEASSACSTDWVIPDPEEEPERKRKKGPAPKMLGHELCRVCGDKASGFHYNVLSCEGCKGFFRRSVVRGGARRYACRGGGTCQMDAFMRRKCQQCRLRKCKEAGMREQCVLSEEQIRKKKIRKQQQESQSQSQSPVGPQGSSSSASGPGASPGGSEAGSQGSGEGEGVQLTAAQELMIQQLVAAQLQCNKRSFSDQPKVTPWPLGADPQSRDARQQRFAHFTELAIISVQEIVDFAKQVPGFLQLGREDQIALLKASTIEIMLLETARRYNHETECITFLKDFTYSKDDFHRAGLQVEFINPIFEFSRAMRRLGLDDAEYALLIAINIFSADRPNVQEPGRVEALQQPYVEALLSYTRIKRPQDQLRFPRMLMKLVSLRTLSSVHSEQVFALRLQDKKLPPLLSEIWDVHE

[4] = molecular target: T2, Oxysterols receptor LXR-alpha (Homo sapiens); test: Inhibition of T0901317-induced human LXR-alpha transcriptional activity at 10 uM after 22 hrs by cell based luciferase reporter gene assay; method in brief: as §2
[5] = molecular target: T3, Oxysterols receptor LXR-beta (Homo sapiens); test: Inhibition of T0901317-induced human LXR-beta transcriptional activity at 10 uM after 22 hrs by cell based luciferase reporter gene assay; method in brief: as §2
[6] = molecular target: T2, Oxysterols receptor LXR-alpha (Homo sapiens); test: Transactivation of human LXR-alpha at 10 to 50 uM after 22 hrs by cell based luciferase reporter gene assay; method in brief: as §2
[7] = molecular target: T3, Oxysterols receptor LXR-beta (Homo sapiens); test: Transactivation of human LXR-beta at 10 to 50 uM after 22 hrs by cell based luciferase reporter gene assay; method in brief: as §2
[8] = molecular target: T4, Liver X receptor (Homo sapiens) (UniProt Q13133+P55055); test: Inhibition of T0901317-induced LXR-alpha/beta transactivation in human HepG2 cells assessed as reduction in SREBP-1c mRNA expression at 50 uM after 12 hrs by RT-PCR method; type: cell-based
Method in brief: (§3)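 HepG2 cells in low-glucose DMEM with 10% FBS, 37 °C, 5% CO2. Pretreated 1 h with T0901317 (0.01–10 μM, or 0.05 or 1 μM), or left in medium, then given luteolin 10, 25 or 50 μM for 12 h. Trizol RNA, SYBR-Green real-time RT-PCR for SREBP-1c, normalised to HPRT1. Pfaffl fold change versus medium control. Two independent experiments in duplicate, mean ± SEM.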

[9] = molecular target: T4, Liver X receptor (Homo sapiens); test: Inhibition of T0901317-induced LXR-alpha/beta transactivation in human HepG2 cells assessed as reduction in SREBP-1c mRNA expression at 10 to 25 uM after 12 hrs by RT-PCR method; type: cell-based; method in brief: as §3
[10] = molecular target: T5, Liver X receptor (Homo sapiens, UniProt Q13133+P55055); test: Transactivation of LXR-alpha/beta in human HepG2 cells assessed as upregulation of SREBP-1c mRNA expression at 10 to 50 uM after 12 hrs by RT-PCR method; type: cell-based; settings: hepg2, 12 h; method in brief: as §3
T5 sequence (Q13133 whole entry): T2 sequence (whole entry)
T5 sequence (P55055 whole entry): T3 sequence (whole entry)

[11] = tested on: HepG2; test: Cytotoxicity against human HepG2 cells assessed as reduction in cell viability at 10 to 50 uM after 12 hrs by MTT assay; type: cell-based; settings: hepg2, 12 h
Method in brief: (§4)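 Cells treated as in the RT-PCR assays (T0901317 pretreatment 1 h, then luteolin 10, 25 or 50 μM; 12 h for HepG2, 3 h for RAW 264.7). MTT added at 37 °C for 60 min (HepG2) or 15 min (RAW 264.7). Formazan dissolved in acidic 2-propanol and read at 570 nm, reference 620 nm.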

[12] = tested on: HepG2; test: Inhibition of T0901317-induced lipid accumulation in human HepG2 cells at 50 uM preincubated for 1 hr followed by T0901317 addition measured after 24 hrs by Oil Red-O dye based microscopic analysis; type: functional, cell-based
Method in brief: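 HepG2 cells preincubated 1 h with luteolin 25 or 50 μM, then T0901317 5 μM added for 24 h. Fixed in 4% paraformaldehyde for 20 min at room temperature. Stained with Oil Red-O (0.6% stock diluted 6:4 with water) for 45 min at room temperature, washed, then imaged by microscopy; absorbance recorded.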

[13] = molecular target: T1, Oxysterols receptor LXR-alpha/beta (Mus musculus); test: Inhibition of T0901317-induced LXR-alpha/beta transactivation in mouse RAW264.7 cells assessed as reduction in ABCA1 mRNA expression at 25 uM after 3 hrs by RT-PCR method relative to control; type: cell-based; method in brief: as §1
[14] = molecular target: T1, Oxysterols receptor LXR-alpha/beta (Mus musculus); test: Inhibition of T0901317-induced LXR-alpha/beta transactivation in mouse RAW264.7 cells assessed as reduction in ABCA1 mRNA expression at 50 uM after 3 hrs by RT-PCR method relative to control; type: cell-based; method in brief: as §1
[15] = molecular target: T1, Oxysterols receptor LXR-alpha/beta (Mus musculus); test: Inhibition of T0901317-induced LXR-alpha/beta transactivation in mouse RAW264.7 cells assessed as reduction in ABCA1 mRNA expression after 3 hrs by RT-PCR method; type: cell-based; method in brief: as §1
[16] = molecular target: T6, Oxysterols receptor LXR-alpha/beta (Mus musculus, UniProt Q9Z0Y9+Q60644); test: Transactivation of LXR-alpha/beta in mouse RAW264.7 cells assessed as upregulation of ABCA1 mRNA expression at 10 to 50 uM after 3 hrs by RT-PCR method; type: cell-based; settings: raw264.7, 3 h; method in brief: as §1
T6 sequence (Q9Z0Y9 whole entry): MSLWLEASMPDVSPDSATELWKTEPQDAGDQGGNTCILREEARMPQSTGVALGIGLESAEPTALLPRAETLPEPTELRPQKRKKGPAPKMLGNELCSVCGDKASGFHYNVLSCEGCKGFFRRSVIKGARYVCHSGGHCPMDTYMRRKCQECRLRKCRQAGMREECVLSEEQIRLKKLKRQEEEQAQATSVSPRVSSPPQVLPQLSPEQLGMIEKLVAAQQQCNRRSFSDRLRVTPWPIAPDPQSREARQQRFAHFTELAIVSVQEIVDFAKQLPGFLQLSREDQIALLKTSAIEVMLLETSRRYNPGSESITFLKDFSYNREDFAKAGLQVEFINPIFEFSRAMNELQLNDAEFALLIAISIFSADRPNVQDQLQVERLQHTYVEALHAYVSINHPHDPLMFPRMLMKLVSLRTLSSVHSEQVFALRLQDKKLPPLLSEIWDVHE
T6 sequence (Q60644 whole entry): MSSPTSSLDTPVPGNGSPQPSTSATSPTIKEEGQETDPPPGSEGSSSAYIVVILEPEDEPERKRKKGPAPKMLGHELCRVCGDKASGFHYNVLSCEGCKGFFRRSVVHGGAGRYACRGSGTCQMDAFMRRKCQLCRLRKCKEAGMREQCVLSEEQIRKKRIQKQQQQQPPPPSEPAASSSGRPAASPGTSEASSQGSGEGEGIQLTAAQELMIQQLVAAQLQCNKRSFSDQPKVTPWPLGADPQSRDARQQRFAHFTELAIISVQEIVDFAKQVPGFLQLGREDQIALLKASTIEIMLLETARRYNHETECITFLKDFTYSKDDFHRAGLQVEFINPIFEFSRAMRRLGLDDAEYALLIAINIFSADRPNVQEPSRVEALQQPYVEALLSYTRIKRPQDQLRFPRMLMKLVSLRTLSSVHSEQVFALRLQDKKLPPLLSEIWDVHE

[17] = tested on: RAW264.7; test: Cytotoxicity against mouse RAW264.7 cells assessed as reduction in cell viability at 10 to 50 uM after 3 hrs by MTT assay; type: cell-based; settings: raw264.7, 3 h; method in brief: as §4
[18] = tested on: Mus musculus; test: Antihyperlipidemic activity in ethanol-induced steatosis C57BL/6 mouse model assessed as inhibition of serum triacylglycerol level at 50 mg/kg, po administered daily through oral gavage for 2 weeks by colorimetric method relative to control; type: functional; settings: C57BL/6, po, 336 h
[19] = tested on: Mus musculus; test: Antihyperlipidemic activity in ethanol-induced steatosis C57BL/6 mouse model assessed as inhibition of serum LDL cholesterol level at 50 mg/kg, po administered daily through oral gavage for 2 weeks by colorimetric method relative to control; type: functional; settings: C57BL/6, po, 336 h

O=c1cc(-c2ccc(O)c(O)c2)oc2cc(O)cc(O)c12 [LUTEOLIN]
inhibition [1]: inactive
inhibition [2]: Dose-dependent effect
inhibition [3]: Dose-dependent effect
inhibition [4]: inactive
inhibition [5]: inactive
Activity [6]: inactive
Activity [7]: inactive
inhibition [8]: Active
inhibition [9]: inactive
Activity [10]: Not Active
Activity [11]: Non-Toxic
inhibition [12]: Active
inhibition [13]: 41%
inhibition [14]: 64%
inhibition [15]: Dose-dependent effect
Activity [16]: Not Active
Activity [17]: Non-Toxic
inhibition in vivo at 50 mg/kg [18]: 22%
inhibition in vivo at 50 mg/kg [19]: 52%
